Screening results deposited in PubChem BioAssay by several laboratories.
Hits are enriched below; roughly 1.9% of the tested compounds scored in any of these assays.
FAS-TE inh = inhibitors of human fatty acid synthase thioesterase domain; P49327; recombinant FAS-TE, OMFH fluorogenic substrate, fluorescence endpoint; inhibition, % at 15 µM; hit rate 0.67% among 360,000; AID 602261;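 active means compounds whose normalised, plate-corrected inhibition of enzyme fluorescence in the single-dose primary screen is 50% or more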;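 further: 0% = DMSO with enzyme and 100% = substrate without enzyme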
Target sequence (P49327 whole entry, looked up, the tested form may be a part): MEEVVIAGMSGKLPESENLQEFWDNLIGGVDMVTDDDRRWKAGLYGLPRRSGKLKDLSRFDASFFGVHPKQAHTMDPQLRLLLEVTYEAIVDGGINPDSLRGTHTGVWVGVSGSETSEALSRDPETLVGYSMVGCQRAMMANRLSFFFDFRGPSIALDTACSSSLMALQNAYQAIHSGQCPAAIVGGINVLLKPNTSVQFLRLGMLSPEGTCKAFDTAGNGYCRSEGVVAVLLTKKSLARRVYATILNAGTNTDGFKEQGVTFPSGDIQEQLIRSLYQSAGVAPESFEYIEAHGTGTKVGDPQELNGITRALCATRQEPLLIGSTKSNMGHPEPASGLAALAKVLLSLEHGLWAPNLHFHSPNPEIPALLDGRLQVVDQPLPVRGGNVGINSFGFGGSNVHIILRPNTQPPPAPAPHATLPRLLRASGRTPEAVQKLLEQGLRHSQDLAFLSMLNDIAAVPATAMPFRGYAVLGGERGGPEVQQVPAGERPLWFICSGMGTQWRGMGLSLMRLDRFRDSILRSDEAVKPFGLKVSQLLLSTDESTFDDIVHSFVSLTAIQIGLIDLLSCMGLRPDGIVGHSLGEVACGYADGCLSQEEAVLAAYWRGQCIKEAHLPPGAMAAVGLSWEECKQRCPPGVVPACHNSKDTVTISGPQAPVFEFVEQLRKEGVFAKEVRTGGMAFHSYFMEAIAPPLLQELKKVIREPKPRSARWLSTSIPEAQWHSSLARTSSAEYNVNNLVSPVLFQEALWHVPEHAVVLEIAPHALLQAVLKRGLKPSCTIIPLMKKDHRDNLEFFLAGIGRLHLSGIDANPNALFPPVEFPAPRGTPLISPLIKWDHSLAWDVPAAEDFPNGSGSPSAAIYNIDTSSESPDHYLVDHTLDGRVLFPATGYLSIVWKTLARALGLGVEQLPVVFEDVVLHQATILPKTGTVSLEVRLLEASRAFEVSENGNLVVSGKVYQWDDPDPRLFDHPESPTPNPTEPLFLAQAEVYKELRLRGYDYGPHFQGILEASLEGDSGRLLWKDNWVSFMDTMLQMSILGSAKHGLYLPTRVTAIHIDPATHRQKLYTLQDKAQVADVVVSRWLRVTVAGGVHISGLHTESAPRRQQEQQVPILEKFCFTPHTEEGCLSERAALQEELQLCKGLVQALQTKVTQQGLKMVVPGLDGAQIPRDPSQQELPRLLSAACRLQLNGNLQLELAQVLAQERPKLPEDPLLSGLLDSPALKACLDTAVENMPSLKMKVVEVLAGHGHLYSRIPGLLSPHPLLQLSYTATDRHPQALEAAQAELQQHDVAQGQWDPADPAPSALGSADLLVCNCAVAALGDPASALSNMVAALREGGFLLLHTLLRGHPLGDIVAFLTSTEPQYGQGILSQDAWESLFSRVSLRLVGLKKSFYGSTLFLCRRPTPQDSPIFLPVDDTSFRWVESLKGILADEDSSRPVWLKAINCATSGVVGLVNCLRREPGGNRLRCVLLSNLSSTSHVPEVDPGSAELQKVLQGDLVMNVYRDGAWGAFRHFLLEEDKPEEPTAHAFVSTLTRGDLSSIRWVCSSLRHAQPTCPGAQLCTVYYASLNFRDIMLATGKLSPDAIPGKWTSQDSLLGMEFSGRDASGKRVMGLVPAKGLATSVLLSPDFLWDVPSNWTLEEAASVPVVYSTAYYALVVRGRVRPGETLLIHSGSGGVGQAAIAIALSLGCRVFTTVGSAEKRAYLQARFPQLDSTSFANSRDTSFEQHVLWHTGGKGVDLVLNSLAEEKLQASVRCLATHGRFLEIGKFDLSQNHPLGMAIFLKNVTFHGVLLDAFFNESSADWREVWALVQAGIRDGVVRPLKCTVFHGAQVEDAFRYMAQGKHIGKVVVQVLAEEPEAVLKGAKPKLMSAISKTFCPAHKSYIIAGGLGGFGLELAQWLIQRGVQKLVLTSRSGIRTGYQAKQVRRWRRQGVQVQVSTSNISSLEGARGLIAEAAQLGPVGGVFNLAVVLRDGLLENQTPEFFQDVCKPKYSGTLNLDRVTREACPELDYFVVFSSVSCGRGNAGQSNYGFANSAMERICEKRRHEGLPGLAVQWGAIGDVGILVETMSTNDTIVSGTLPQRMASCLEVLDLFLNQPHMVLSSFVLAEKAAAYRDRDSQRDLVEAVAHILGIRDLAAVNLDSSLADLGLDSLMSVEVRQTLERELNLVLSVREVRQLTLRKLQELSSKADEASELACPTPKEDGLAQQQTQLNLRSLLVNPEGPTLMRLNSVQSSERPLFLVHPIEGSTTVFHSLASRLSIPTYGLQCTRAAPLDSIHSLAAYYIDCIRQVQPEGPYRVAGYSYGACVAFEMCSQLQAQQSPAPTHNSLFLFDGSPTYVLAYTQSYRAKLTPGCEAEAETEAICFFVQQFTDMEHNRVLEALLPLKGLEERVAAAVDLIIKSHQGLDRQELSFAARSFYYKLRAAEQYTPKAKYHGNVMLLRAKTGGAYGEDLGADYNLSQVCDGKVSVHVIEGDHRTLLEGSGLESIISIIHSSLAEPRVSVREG
SENP1 inh = blocks the human SENP1 SUMO protease catalytic domain; Q9P0U3; recombinant SENP1 catalytic domain, CyPet-SUMO1-YPet FRET cleavage; inhibition, % at 10 µM; hit rate 0.21% among 360,000;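 active means inhibition at least 30% at 10 µM, raw YFP signal under a set limit, fluorescence ratio 0.5 to 1.5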;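 further: 0% = enzyme with DMSO and 100% = no enzyme wells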
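Test system: human SENP1 catalytic domain; medium: Tris pH 8 buffer plus EDTA, NaCl, BME, BSA, NP40, catalase; incubation: 50 min reaction at room temperature; technique: FRET, CFP and YFP emission; controls: no-enzyme low control and enzyme-plus-DMSO high control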
ADAM10 inh = ADAM10 inhibition, QFRET primary screen; recombinant ADAM10, EDANS/DABCYL FRET peptide cleavage, 3 h; inhibition, % at 7 µM; AID 720582; O14672; hit rate 0.62% among 370,000;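 active means inhibition above a per-campaign cutoff equal to the mean of compounds falling between control-based bounds plus 3 SD, cut at about 20% in these data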;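 further: 0% = DMSO wells while the 100% control is not disclosed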
ADAM17 inh = inhibitors of human ADAM17. hit rate 0.83% among 370,000. inhibition, % at 6.95 µM. recombinant ADAM17, EDANS/DABCYL FRET peptide cleavage. AID 720648. P78536;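 active means inhibition above the mean of compounds lying between control limits plus 3 SD, set per campaign, cut at about 8.5% in these data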;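 further: 0% = DMSO-only wells as the low control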
FAS-TE conf = FAS thioesterase (human) inhibition, confirmation; shares compounds with FAS-TE inh; inhibition, % at 15 µM; recombinant FAS-TE, OMFH fluorogenic substrate, fluorescence; AID 624325; hit rate 45% among 2,300;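 active means compounds inhibiting the enzyme by at least 50% at 15 µM in any one of the replicates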;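 further: 0% = enzyme with DMSO only and 100% = wells lacking enzyme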
Starred values were filed as active, the others as inactive; i = inactive; / = not tested or not shown.

SMILES	FAS-TE inh	SENP1 inh	ADAM10 inh	ADAM17 inh	FAS-TE conf
Cc1ccc(S(=O)(=O)N(C)C)cc1-n1c(SCC(=O)Nc2ccc(F)cc2)nc2ccccc2c1=O	54*	-2	6	8	17
Cc1ccc(S(=O)(=O)/C(C#N)=C/c2c(N3CCOCC3)nc3c(C)cccn3c2=O)cc1	56*	-32	-3	0	6
COc1ccc(N=C2C(=Nc3ccc(OC)cc3)N(c3ccc(N(C)C)cc3)C(=S)N2c2ccc(OC)cc2)cc1	80*	5	8	1	25
COc1cccc(-n2c(CN3CCN(c4cccc(C)c4)C(C)C3)nc3ccc([N+](=O)[O-])cc3c2=O)c1 (configuration not stated)	80*	0	-3	0	20
Cn1cc(CCOCc2ccccn2)c2ccccc21	/	/	-11	-2	/
CCN(CC)S(=O)(=O)c1ccc(N2CCc3ccccc3C2)nc1	64*	-27	-20	-8	63*
O=C(Nc1ccc(Cl)cc1)C(Cl)C(=O)c1ccccc1 (configuration not stated)	77*	2	-2	6	87*
Cc1c(Cl)c([N+](=O)[O-])nn1CCCC(=O)N(Cc1ccccc1)Cc1ccccc1	63*	2	12	6	61*
CN(C(=O)CNC(=O)c1ccccc1OCC(=O)Nc1ccc(Br)cc1)c1ccccc1	/	/	10	6	/
CC(Cc1ccccc1)=NNS(=O)(=O)c1ccc([N+](=O)[O-])cc1	60*	2	-7	-6	66*
N=c1c(S(=O)(=O)c2ccc(Cl)cc2)cc2c(=O)n3ccccc3nc2n1C1CCCC1	65*	-32	-26	-6	3
CCOC(=O)CC[C@H]1CC[C@]2(CCCN(C(=O)c3cccnc3)C2)O1	/	/	0	-1	/
c1nc(NCC2CCOC2)c2cc(-c3ccc4c(c3)OCO4)ccc2n1 (configuration not stated)	/	/	-96	-33	/
O=C(N/N=C/c1cc([N+](=O)[O-])cc([N+](=O)[O-])c1O)C(O)(c1ccccc1)c1ccccc1	52*	9	6	4	61*
c1ccc(-c2ccc(C3=Nn4c(nnc4-c4ccccn4)SC3)cc2)cc1	/	/	0	1	/
O=C(NCCC(=O)N(CCc1ccccc1)Cc1ccccc1)c1ccc([N+](=O)[O-])cc1	61*	1	0	0	42*
CCC(C)N(C(=O)COC(=O)c1cc([N+](=O)[O-])ccc1N1CCOCC1)C1CCS(=O)(=O)C1 (configuration not stated)	11	1	-10	-6	/
CCOC1=C2[C@@H](CN(S(=O)(=O)c3ccc(C)cc3)[C@H]2c2cccs2)[C@H]2C(=O)N(c3ccccc3)C(=O)[C@H]2C1	12	0	-4	4	/
O=C(Cn1cnc2cc([N+](=O)[O-])ccc2c1=O)N(Cc1ccccc1)C1CCS(=O)(=O)C1 (configuration not stated)	57*	-15	1	-4	45
O=C(NCc1ccc2c(c1)OCO2)c1ccc(C2SCC(=O)N2Cc2ccco2)cc1 (configuration not stated)	59*	3	9	2	50*
Cc1cc(NS(=O)(=O)c2ccc(NC(=O)Cc3ccc(Cl)c(F)c3)cc2)no1	/	/	-10	-5	/
O=C1CN(C(=O)c2cc([N+](=O)[O-])ccc2Cl)C(c2ccc(F)cc2)c2cc(F)ccc2N1 (configuration not stated)	75*	0	-1	1	41
COc1cccc(-c2cc3nc4c(c(N5CCC6(CC5)OCCO6)n3n2)CCC4)c1	55*	-1	-21	-3	26
O=C(NCCN1C(=O)S/C(=C\c2ccccc2)C1=O)C1CCN(S(=O)(=O)c2cccs2)CC1	53*	1	2	2	58*
Cc1sc2nc(SCC(=O)NCCO)n(C)c(=O)c2c1C	-5	2	3	1	/
SMILES	FAS-TE inh	SENP1 inh	ADAM10 inh	ADAM17 inh	FAS-TE conf
N#Cc1c(N)[nH]c(C(=O)c2ccccc2)c1-c1ccc(Cl)cc1	67*	-5	15	6	60*
O=C(NCc1ccccc1)[C@@H]1CCCN1C(=O)[C@H]1CCCN1C(=O)c1ccccc1F	/	/	1	-2	/
O=C(COc1ccc([N+](=O)[O-])cc1)N/N=C/c1cc([N+](=O)[O-])ccc1N1CCOCC1	19	3	-2	1	/
NC(=O)C1CCN(c2ncc(Br)s2)CC1	/	/	-15	-7	/
COC(=O)C1CN(Cc2ccc(OC)cc2)CCS(=O)(=O)N1Cc1cn(CCOC(C)=O)nn1 (configuration not stated)	/	/	-3	-1	/
COCCOc1ccc(C(F)(F)F)cc1NC(=O)CN1C(=O)NC2(CCc3ccccc32)C1=O (configuration not stated)	25	-2	3	-1	/
O=C(CSc1nc2sc3c(c2c(=O)n1-c1ccc(Cl)cc1)CCCC3)c1ccccc1Cl	/	/	-1	1	/
O=C(NC(C(=O)N/N=C/c1cc([N+](=O)[O-])ccc1O)c1n[nH]c(=O)c2ccccc12)c1ccccc1 (configuration not stated)	67*	-12	7	4	78*
COC(=O)c1ccc(COc2cc([N+](=O)[O-])cc3cccnc23)o1	55*	-4	8	1	57*
CCCCC/C=C\C/C=C\C/C=C\CCCCC(=O)O	6	-5	4	-4	/
O=C1S/C(=C\c2ccc(O)c([N+](=O)[O-])c2)C(=O)N1Cc1cccc([N+](=O)[O-])c1	78*	2	-14	2	51*
Cc1ccc(-c2nnc(SCC(=O)Nc3ccc4c(c3)OCCO4)n2-c2ccc(Cl)cc2)cc1	/	/	7	4	/
O=c1oc(-c2ccccc2Br)nc2ccccc12	61*	0	-5	-2	53*
COc1cc(/C=C2\SC(=S)N(NC(=O)c3ccc(O)c(OC)c3)C2=O)ccc1O	-8	18	5	1	/
C[C@@]12C(=O)Nc3ccc(Cl)cc3C(=O)N1[C@H]1c3cc(Cl)ccc3OC[C@@H]1[C@@H]2c1ccccc1	77*	-2	10	7	24
N#C/C(=C\c1c(N2CCN(Cc3ccccc3)CC2)nc2ccccn2c1=O)S(=O)(=O)c1ccccc1	56*	-29	-46	-11	13
C=CCN(C)CC#Cc1ccc(OC)cc1	/	/	3	-1	/
